System: MS2 coat protein
Test: apparent Kd, MS2 coat protein; higher = weaker binding; RNA-MaP array; FMN 200 µM where present
Procedure, shortened: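 In 100 mM Tris-HCl pH 7.5, 80 mM KCl, 4 mM MgCl2, BSA, DTT, yeast tRNA and Tween-20, SNAP-549-labelled MS2 coat protein was titrated from 0.7 or 1.5 nM, doubling to 3 µM, over designs transcribed by stalled E. coli RNA polymerase on Illumina sequencing-chip clusters. This was done first without ligand, then with ligand held constant. After green signal was normalised to red-channel RNA signal and control-cluster median Fmax, the apparent Kd was taken as the median of filtered per-cluster binding-curve fits.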

[1] = designed as: OFF switch for flavin mononucleotide, no ligand
[2] = ligand present: flavin mononucleotide, designed as: OFF switch for flavin mononucleotide
[3] = designed as: ON switch for flavin mononucleotide, no ligand
[4] = ligand present: flavin mononucleotide, designed as: ON switch for flavin mononucleotide

Row | Sequence | apparent Kd [1] | apparent Kd [2] | apparent Kd [3] | apparent Kd [4]
1 | GGAUGCAAGGAGAAGGGCUACUGGUUGAAACCUGCGGCCUCUGGAACAUGAGGAUCACCCAUGUAGCAGGAUAUCCUUACGUGA | 233 nM | 32.8 nM | – | –
2 | GGAUGUCAAAGACAUCCAAUACGAACAUGAGGAUCACCCAUGUAGGAUAUGCUACUCAAAGAGUAGCAGAAGGACAUGUGUCUU | 30.6 nM | 164 nM | – | –
3 | GGAUUACAUGAGGAUCACCCAUGUGAGGAUAUCGAUGUCCUCAGUAGAGUGCGGGACUCGAGAAGGCACUUGGA | 70.1 nM | 95.9 nM | – | –
4 | GGCACACAUGAGGAUCACCCAUGUGAGGAUAUGUUAGUUUCGGCCAAAGCCGAAAUUAACAGAAGGCACAUGCC | 14.9 nM | 26.4 nM | – | –
5 | GGCACCAUCACAGGAUAUGCUUUCCUUUGGGAAGCAGAAGGGUGUAACAUGAGGAUCACCCAUGUGGUGCCAGGGCGUGAGCCC | – | – | 164 nM | 14 nM
6 | GGCACCAUCACAGGAUAUGCUUUCUUUUGGGAAGCAGAAGGGUGUAACAUGAGGAUCACCCAUGUGGUGCCAGGGCGUGAGCCC | – | – | 175 nM | 14 nM
7 | GGCCUGCAGCUAGGAUAUGGGCGAUCACAUGAGGAUCACCCAUGUCAACAUCAAAACAAGAUUAACCAGAAGGAGCCGCGAGUU | – | – | 26.5 nM | 211 nM
8 | GGCGCAUUUGUGGCGUAUAGGUCGAAGGAUAUCACGUGCCGCCUAGUACAUGAGGAUCACCCAUGUGAGAAGGUCGAACUUAAC | 19.3 nM | 83.5 nM | – | –
9 | GGCUACGUUUCGUAGCAGCUAGGUGAGGAUAUUCAAUUUUUCACAUGAGGAUCACCCAUGUAUGUGAAGAAGGCGCCUAGAAAA | – | – | 11.7 nM | 4.83 nM
10 | GGCUCUGCUCGAGGAUAUAGCUGCAUGUAGUGUCCUGAGGCACAUGAGGAUCACCCAUGUGUAGGCUAGAAGGCGACAGAGGCG | 188 nM | 276 nM | – | –
11 | GGCUUAAACACAGGAUAUGGCCUCAGAGUAAGGCCAGAAGGGUGAAGUUCUCAUACAUGAGGAUCACCCAUGUCAAGGAGGCUA | – | – | 521 nM | 204 nM
12 | GGCUUCUUCACAGGAUAUGGUUUUUUAAGUAUACAUGAGGAUCACCCAUGUCCAGAAGGGUGAGGGUUCGGCGUGCGGUGUCGG | – | – | 384 nM | 42.7 nM
13 | GGCUUGCAGCUAGGAUAUGGGCGAUCACAUGAGGAUCACCCAUGUCAACAUCAAAACAAGAUUAACCAGAAGGAGCCGCGGGUU | – | – | 50.6 nM | 153 nM
14 | GGGAAGUUAGGAUAUGCUGCUCGUCACUUGCGUGAUGAGUAGCAGAAGGGACAUGAGGAUCACCCAUGUAAAGA | 41.6 nM | 26.2 nM | – | –
15 | GGGAGUCUACAUGAGGAUCACCCAUGUGGUCCAGCAGGAACACAGGAUAUCCAAUGAGAUUCUCGGGAGAAGGGUGAAUGCUUA | – | – | 107 nM | 174 nM
16 | GGGCCAUAGUAGAAGGGAUAUACGAAAGGUAUAUCAGGAUAUACAUGAGGAUCACCCAUGUUCUAACAGUGAUAGUCCUCCCUA | 22.4 nM | 69.8 nM | – | –
17 | GGGCCCGGAGGAUAUACAAUGGGCCCGGGAAAUUGGGCCCUACAUGAGGAUCACCCAUGUAGAAGGUUGGGCCC | 12.8 nM | 13.6 nM | – | –
18 | GGGCCCGGAGGAUAUACAUGAGGAUCACCCAUGUACCCGGGCCCUAUUGGGUUUGGGUGUAGAAGGCCGGGCCC | 15 nM | 15.3 nM | – | –
19 | GGGCCCGGAGGAUAUACAUGAGGAUCACCCAUGUAGGGCUCGGGUAUUUCUGGGUCUUGUAGAAGGCCGGGCCC | 16 nM | 22.8 nM | – | –
20 | GGGCCGCUACGCCGGCUCCACGCACAGGAUAUGCAGUUACAUGAGGAUCACCCAUGUGGCCAUGUGCAGAAGGGUGAUUCGCGA | – | – | 78.7 nM | 46.1 nM
21 | GGGCCGGUGGAGAAGGAGCUCACGUAACGUAGGCUAGGAUAUCCACAUGAGGAUCACCCAUGUGGGAAUAUCUGAUUUUCACAG | 4.01 nM | 4.88 nM | – | –
22 | GGGCCGUAGUAGAAGGGAUAUACGUUAGGUAUAUCAGGAUAUACAUGAGGAUCACCCAUGUUCUAACAGUGAUAGUCCUCCCUA | 19.8 nM | 55.4 nM | – | –
23 | GGGCGUGAAGGAUAUACAUGAGGAUCACCCAUGUGGGAGGAGAAUGGUGAGGAGGCUGGUAGAAGGUCAGGAGG | 47.9 nM | 45.8 nM | – | –

From the EternaBench riboswitch data
